What was measured:
[1] = test system: tunicate LXR; conditions: ref Reschly et al. 2008; cited from earlier work
[2] = target: T1, L. japonicum LXR (Lethenteron camtschaticum, UniProt A0A1S6EKM6); experiment: GAL4-LBD chimeric receptor luciferase transactivation assay in COS-1 cells; format: cell-based
T1 sequence (A0A1S6EKM6 89-387): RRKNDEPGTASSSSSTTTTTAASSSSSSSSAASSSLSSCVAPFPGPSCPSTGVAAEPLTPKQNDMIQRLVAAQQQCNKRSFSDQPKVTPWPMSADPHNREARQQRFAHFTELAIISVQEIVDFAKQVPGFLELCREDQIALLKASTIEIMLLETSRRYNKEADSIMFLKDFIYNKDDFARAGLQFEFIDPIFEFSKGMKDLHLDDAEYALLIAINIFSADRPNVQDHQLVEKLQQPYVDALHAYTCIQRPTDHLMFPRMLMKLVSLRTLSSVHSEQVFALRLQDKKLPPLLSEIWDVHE
In short: (§1)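 The receptor's ligand-binding domain plus hinge was fused to the GAL4 DBD in pBIND. COS-1 cells were seeded 24 h before lipofection with 500 ng receptor plasmid and 1,000 ng GAL4UAS-luc2P reporter. After 5 h, medium became phenol red-free DMEM/10% charcoal-stripped FBS with compound in DMSO (oxysterols 10^1–10^5.5 nM). Dual-luciferase was read 24 h post-transfection, in triplicate over three experiments, as mean ± SE. EC50 came from sigmoidal dose–response curves. Normalized fold activation was compared by one-way ANOVA/Holm–Sidak.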

[3] = test system: LXRβ; conditions: human and mouse LXRs; ref Reschly et al. 2008; cited from earlier work
[4] = test system: LXRα; conditions: human and mouse LXRs; ref Reschly et al. 2008; cited from earlier work
[5] = target: T2, L. erinacea LXRβ (Leucoraja erinacea, UniProt A0A1S6EKM5); experiment: GAL4-LBD chimeric receptor luciferase transactivation assay in COS-1 cells; format: cell-based; conditions: all tested concentrations, P < 0.001
T2 sequence (A0A1S6EKM5 2-271): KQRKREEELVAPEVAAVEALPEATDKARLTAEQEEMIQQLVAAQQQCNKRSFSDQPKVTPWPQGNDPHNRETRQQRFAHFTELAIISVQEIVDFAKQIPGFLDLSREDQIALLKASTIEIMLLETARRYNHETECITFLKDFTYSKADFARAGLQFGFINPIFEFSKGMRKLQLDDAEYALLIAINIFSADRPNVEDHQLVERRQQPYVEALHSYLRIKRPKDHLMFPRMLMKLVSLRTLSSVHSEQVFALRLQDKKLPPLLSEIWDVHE
In short: as §1

[6] = target: T3, L. erinacea LXRα (Leucoraja erinacea, UniProt A0A1S6EKM1); experiment: as above; format: cell-based; conditions: all tested concentrations, P < 0.001
T3 sequence (A0A1S6EKM1 181-451): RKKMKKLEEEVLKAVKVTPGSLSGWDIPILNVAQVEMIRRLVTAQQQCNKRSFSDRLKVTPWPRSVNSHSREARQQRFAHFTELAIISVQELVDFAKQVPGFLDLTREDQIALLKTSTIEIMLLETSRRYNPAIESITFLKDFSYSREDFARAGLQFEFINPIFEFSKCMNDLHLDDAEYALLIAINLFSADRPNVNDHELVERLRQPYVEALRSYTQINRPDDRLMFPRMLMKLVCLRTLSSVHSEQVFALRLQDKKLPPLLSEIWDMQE
In short: as §1

[7] = target: T4, B. lanceolatum LXR (Branchiostoma lanceolatum, UniProt A0A8J9ZB24); experiment: as above; format: cell-based
T4 sequence (A0A8J9ZB24 168-437): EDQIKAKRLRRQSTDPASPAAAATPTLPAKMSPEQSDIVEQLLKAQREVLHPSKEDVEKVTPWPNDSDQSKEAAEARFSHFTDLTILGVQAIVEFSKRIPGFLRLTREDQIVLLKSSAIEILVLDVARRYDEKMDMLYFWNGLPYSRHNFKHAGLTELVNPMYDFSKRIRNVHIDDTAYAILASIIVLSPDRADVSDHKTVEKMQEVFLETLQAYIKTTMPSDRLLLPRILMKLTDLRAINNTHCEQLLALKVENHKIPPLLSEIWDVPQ
In short: as §1

Row | SMILES | activation of tunicate LXR (in words) [1] | transcriptional activation of lamprey LXR (in words) [2] | activation of LXRβ (in words) [3] | activation of LXRα (in words) [4] | further results
1 | O=Cc1c2[nH]c3ccccc3c2cc2[nH]c3ccccc3c12 [6-Formylindolo(3,2-b)carbazole] | strongly activated |  |  |  | 
2 | C[C@H](CCCC(C)(C)O)[C@H]1CC[C@H]2[C@@H]3CC=C4C[C@@H](O)CC[C@]4(C)[C@H]3CC[C@]12C [25-HC, 25-hydroxycholesterol] |  | prominent and statistically significant (P < 0.001), yet only at higher concentrations | lower transcriptional responses | lower transcriptional responses | 
3 | O=S(=O)(c1ccccc1)N(CC(F)(F)F)c1ccc(C(O)(C(F)(F)F)C(F)(F)F)cc1 [T0901317] |  | significant activations |  |  | agonistic response, little skate LXRβ (in words) [5]: significant activations; agonistic response, little skate LXRα (in words) [6]: significant activations
4 | C[C@H](CC[C@@H]1OC1(C)C)[C@H]1CC[C@H]2[C@@H]3CC=C4C[C@@H](O)CC[C@]4(C)[C@H]3CC[C@]12C [24,25-EC, 24(S),25-epoxycholesterol] |  | strongly induced | robustly activated | robustly activated | 
5 | C[C@@]12CCC[C@H]1[C@@H]1CC[C@H]3C[C@@H](O)CC[C@]3(C)[C@H]1CC2 [androstanol] | induced |  |  |  | 
6 | C[C@]12CC[C@@H](O)C[C@@H]1CC[C@@H]1[C@@H]2CC[C@]2(C)C=CC[C@@H]12 [androstenol] | induced |  |  |  | 
7 | CC(C)[C@@H](O)CC[C@@H](C)[C@H]1CC[C@H]2[C@@H]3CC=C4C[C@@H](O)CC[C@]4(C)[C@H]3CC[C@]12C [24-HC, 24(S)-hydroxycholesterol] |  | strongly induced | robustly activated | robustly activated | transcriptional activation of amphioxus LXR (in words) [7]: residually, but significantly, activated

Source: publication PMC5381633 (Genome Biology and Evolution, 2017)
